In brackets after ≈: the same amount, converted by molar mass.

Consider three compounds from ChEMBL document CHEMBL1157556, “Synthesis and biological screening of a combinatorial library of beta-chlorovinyl chalcones as anticancer, anti-inflammatory and antimicrobial agents” (Bioorg Med Chem, 2010).

Data set [1] has as its system Escherichia coli. Nature of the data set: Antibacterial activity against Escherichia coli MTCC 1650 at 50 ug/ml after 24 hrs agar diffusion method. In kind it is functional. The following applies: MTCC 1650, 24 h, read-out: IZ. A digest of the protocol: (§1)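 Agar well diffusion on Mueller Hinton agar seeded with 0.1 mL of a 10⁵ cfu/mL suspension in 0.85% saline. Compounds dissolved in DMSO, final concentrations 25–250 µg/mL, 0.1 mL loaded per 6 mm well. DMSO (1%) control; tetracycline (10 µg/mL) reference. Duplicate plates incubated 24 h at 37 °C. Inhibition zone read in mm. MIC taken as lowest concentration giving complete growth inhibition.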
A general note: In agar diffusion tests the substance spreads into inoculated agar from a disc or well.

In data set [2] the test system is THP-1. As to the kind of experiment: Antiinflammatory activity in human THP1 cells assessed as inhibition of LPS-induced TNFalpha release at 10 uM after 24 hrs by ELISA. The class given is functional. The following applies: THP-1, 24 h. A digest of the protocol:
(§2)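 THP-1 cells grown in RPMI 1640 with 10% FBS, penicillin and streptomycin, then PMA-differentiated. Compounds in 0.5% DMSO preincubated 30 min at 37 °C before LPS (E. coli 0127:B8) stimulation. TNF-α and IL-6 release measured by kit per the manufacturer (BD Biosciences). Percent inhibition calculated relative to control. Dexamethasone 1 µM as reference.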

A further data set deals with HCT-116. As to the kind of experiment: Anticancer activity against human HCT116 cells at 10 uM after 48 hrs by propidium iodide fluorescence assay. In kind it is functional. A digest of the protocol: (§3)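 Propidium iodide DNA-fluorescence assay. Seeding 3000–7500 cells/well, 24 h recovery at 37 °C in 5% CO₂. Compounds in 0.1% DMSO added to triplicate wells at 10 µM. Flavopiridol 700 nM and gemcitabine 500 nM as reference inhibitors. Plates frozen at −80 °C for 24 h, thawed to room temperature, fluorescence read at excitation 530 nm and emission 620 nm. Percent cytotoxicity calculated.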

The next data set has as its system Trichoderma viride. Nature of the data set: Antifungal activity against Trichoderma viride MTCC 167 at 100 ug/ml after 48 hrs agar diffusion method. The following applies: MTCC 167, 48 h, read-out: IZ. In kind it is functional. A digest of the protocol: (§4)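 Fungal spore suspensions in sterile distilled water adjusted to 10⁶ cfu/mL; 0.1 mL spread on Sabouraud dextrose agar. Wells of 6 mm filled with 0.1 mL compound dilution in DMSO. DMSO (1%) control; nystatin (30 µg/mL) reference. Duplicate plates incubated at 28 °C for 48 h. Activity read as inhibition zone diameter in mm.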

The subject of a further data set is Aspergillus niger. Nature of the data set: Antifungal activity against Aspergillus niger MTCC 1781 at 100 ug/ml after 48 hrs agar diffusion method. The class given is functional. The following applies: MTCC 1781, 48 h, read-out: IZ. A digest of the protocol:
as §4

Data set [3] has as its system Escherichia coli. As to the kind of experiment: Antibacterial activity against Escherichia coli MTCC 1650 after 24 hrs. In kind it is functional. The following applies: MTCC 1650, 24 h. A digest of the protocol:
as §1

A further data set has as its system NCI-H460. As to the kind of experiment: Anticancer activity against human H460 cells at 10 uM after 48 hrs by propidium iodide fluorescence assay. In kind it is functional. A digest of the protocol: as §3
The test system of data set [4] is Proteus vulgaris. As to the kind of experiment: Antibacterial activity against Proteus vulgaris MTCC 1771 after 24 hrs. The following applies: MTCC 1771, 24 h. In kind it is functional. A digest of the protocol:
as §1

In data set [5] the test system is THP-1. Nature of the data set: Cytotoxicity against human THP1 cells assessed as CCK8 release at 10 uM after 24 hrs by ELISA. The following applies: thp-1, 24 h. In kind it is cell-based. A digest of the protocol:
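Same THP-1 cytokine-assay cells, with compounds in 0.5% DMSO and LPS stimulation, were scored in parallel for cytotoxicity by CCK-8.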
For orientation: In an ELISA, binding on a coated surface is turned into a signal by an enzyme label.

The test system of data set [6] is Bacillus subtilis. Nature of the data set: Antibacterial activity against Bacillus subtilis MTCC 1789 after 24 hrs. The class given is functional. The following applies: MTCC 1789, 24 h. A digest of the protocol: as §1
For another data set, the system named is Penicillium chrysogenum. As to the kind of experiment: Antifungal activity against Penicillium chrysogenum MTCC 1996 at 100 ug/ml after 48 hrs agar diffusion method. The class given is functional. The following applies: MTCC 1996, 48 h, read-out: IZ. A digest of the protocol: as §4
Data set [7] relates to Staphylococcus aureus. Nature of the data set: Antibacterial activity against Staphylococcus aureus MTCC 96 after 24 hrs. The following applies: MTCC 96, 24 h. The class given is functional. A digest of the protocol: as §1
The next data set relates to ACHN. Nature of the data set: Anticancer activity against human ACHN cells at 10 uM after 48 hrs by propidium iodide fluorescence assay. In kind it is functional. A digest of the protocol:
as §3

Data set [8] has as its system Klebsiella pneumoniae. Nature of the data set: Antibacterial activity against Klebsiella pneumoniae NCIM 2957 at 50 ug/ml after 24 hrs agar diffusion method. The following applies: NCIM 2957, 24 h, read-out: IZ. In kind it is functional. A digest of the protocol:
as §1

Data set [9] relates to Klebsiella pneumoniae. As to the kind of experiment: Antibacterial activity against Klebsiella pneumoniae NCIM 2957 after 24 hrs. In kind it is functional. The following applies: NCIM 2957, 24 h. A digest of the protocol: as §1
The test system of data set [10] is THP-1. Nature of the data set: Antiinflammatory activity in human THP1 cells assessed as inhibition of LPS-induced IL6 release at 10 uM after 24 hrs by ELISA. As to conditions: THP-1, 24 h. The class given is functional. A digest of the protocol:
as §2

The test system of a further data set is Calu-1. As to the kind of experiment: Anticancer activity against human Calu1 cells at 10 uM after 48 hrs by propidium iodide fluorescence assay. The class given is functional. A digest of the protocol:
as §3

The test system of another data set is Aspergillus flavus. Nature of the data set: Antifungal activity against Aspergillus flavus MTCC 2501 at 100 ug/ml after 48 hrs agar diffusion method. The class given is functional. As to conditions: MTCC 2501, 48 h, read-out: IZ. A digest of the protocol: as §4
In data set [11] the test system is Staphylococcus aureus. Nature of the data set: Antibacterial activity against Staphylococcus aureus MTCC 96 at 50 ug/ml after 24 hrs agar diffusion method. In kind it is functional. The following applies: MTCC 96, 24 h, read-out: IZ. A digest of the protocol:
as §1

The test system of the next data set is Candida albicans. Nature of the data set: Antifungal activity against Candida albicans MTCC 227 at 100 ug/ml after 48 hrs agar diffusion method. In kind it is functional. As to conditions: MTCC 227, 48 h, read-out: IZ. A digest of the protocol: as §4
The next data set has as its system PANC-1. As to the kind of experiment: Anticancer activity against human PANC1 cells at 10 uM after 48 hrs by propidium iodide fluorescence assay. In kind it is functional. A digest of the protocol:
as §3

For data set [12], the system named is Proteus vulgaris. Nature of the data set: Antibacterial activity against Proteus vulgaris MTCC 1771 at 50 ug/ml after 24 hrs agar diffusion method. In kind it is functional. The following applies: MTCC 1771, 24 h, read-out: IZ. A digest of the protocol: as §1
For data set [13], the system named is Bacillus subtilis. As to the kind of experiment: Antibacterial activity against Bacillus subtilis MTCC 1789 at 50 ug/ml after 24 hrs agar diffusion method. The class given is functional. The following applies: MTCC 1789, 24 h, read-out: IZ. A digest of the protocol: as §1

Turning to `COc1ccc(/C(Cl)=C/C=C/C(=O)c2ccc(OC)cc2OC)cc1`, the zone of inhibition at 50 µg/mL stood at 14 mm in the data set on Escherichia coli [1]; 12 mm in the data set with Klebsiella pneumoniae [8]; 12 mm with Staphylococcus aureus [11]; 15 mm in the data set with Proteus vulgaris [12]; 20 mm in the data set on Bacillus subtilis [13]. The inhibition at 10 µM in the data set with THP-1 [2] came out at 0%; with THP-1 [10] it was 49%. Further, the Activity with HCT-116 turned out to be 31%; in the data set with NCI-H460 it was 33%; in the data set on THP-1 [5] it was 0%; in the data set with ACHN it was 33%; with Calu-1, 31%; in the data set with PANC-1, 31%. Besides, the zone of inhibition at 100 µg/mL with Trichoderma viride worked out at 14 mm; in the data set on Aspergillus niger, 15 mm; in the data set with Penicillium chrysogenum, 12 mm; in the data set on Aspergillus flavus, 12 mm; in the data set on Candida albicans it was 8 mm. Further, the MIC against Escherichia coli [3], against Proteus vulgaris [4], against Bacillus subtilis [6], against Staphylococcus aureus [7] and against Klebsiella pneumoniae [9] was 50 µg/mL (≈ 139 µM) each time.
Take `COc1ccc(C(=O)/C=C/C=C(\Cl)c2ccc(F)cc2)cc1`: the zone of inhibition at 50 µg/mL with Escherichia coli [1] was 11 mm; in the data set with Klebsiella pneumoniae [8], 15 mm; in the data set on Staphylococcus aureus [11], 16 mm; in the data set with Proteus vulgaris [12], 16 mm; with Bacillus subtilis [13], 15 mm. In addition, the inhibition at 10 µM in the data set with THP-1 [2] came out at 0%; with THP-1 [10], 6%. In addition, the Activity with HCT-116 is listed as 0%; with NCI-H460 it was 14%; in the data set on THP-1 [5] it was 2%; in the data set with ACHN, 17%; with Calu-1 it was 0%; with PANC-1 it was 1%. The zone of inhibition at 100 µg/mL with Trichoderma viride was determined as 14 mm; with Aspergillus niger it was 8 mm; in the data set with Penicillium chrysogenum, 15 mm; in the data set on Aspergillus flavus, 15 mm; in the data set on Candida albicans it was 8 mm. Besides, the minimal inhibitory concentration (MIC) against Escherichia coli [3], against Proteus vulgaris [4], in the data set on Bacillus subtilis [6], with Staphylococcus aureus [7] and in the data set on Klebsiella pneumoniae [9] was 50 µg/mL (≈ 158 µM) in each case.
As for `COc1ccc(C(=O)/C=C/C=C(\Cl)c2ccc(OC)cc2)cc1`, the zone of inhibition at 50 µg/mL was 17 mm in the data set with Escherichia coli [1], 12 mm in the data set with Klebsiella pneumoniae [8] and 12 mm in the data set on Staphylococcus aureus [11]. Also, the inhibition at 10 µM was 2% with THP-1 [2] and 11% in the data set with THP-1 [10]. The Activity is recorded as 16% in the data set with HCT-116; 19% in the data set with NCI-H460; 0% in the data set with THP-1 [5]; 28% in the data set with ACHN; 38% in the data set with Calu-1; 16% in the data set with PANC-1. The zone of inhibition at 100 µg/mL in the data set on Trichoderma viride stood at 14 mm; with Aspergillus niger, 14 mm; in the data set with Penicillium chrysogenum, 15 mm; in the data set on Aspergillus flavus, 14 mm; in the data set on Candida albicans, 11 mm. In addition, the minimum inhibitory concentration (MIC) in the data set with Escherichia coli [3], against Proteus vulgaris [4], in the data set on Bacillus subtilis [6], against Staphylococcus aureus [7] and against Klebsiella pneumoniae [9] was 50 µg/mL (≈ 152 µM) each time.

By inhibition is commonly meant the change of the read-out against control, counted positive when it falls. By MIC is commonly meant the least concentration at which growth counts as inhibited. Low readings indicate a more susceptible organism, high ones a less susceptible organism.
